Published values gathered from unrelated publications.
Each line is one published result; the experiments were not run side by side.
Target: Ephrin type-B receptor 3 (EPHB3, Homo sapiens, UniProt P54753)
One construct used (P54753 34-998): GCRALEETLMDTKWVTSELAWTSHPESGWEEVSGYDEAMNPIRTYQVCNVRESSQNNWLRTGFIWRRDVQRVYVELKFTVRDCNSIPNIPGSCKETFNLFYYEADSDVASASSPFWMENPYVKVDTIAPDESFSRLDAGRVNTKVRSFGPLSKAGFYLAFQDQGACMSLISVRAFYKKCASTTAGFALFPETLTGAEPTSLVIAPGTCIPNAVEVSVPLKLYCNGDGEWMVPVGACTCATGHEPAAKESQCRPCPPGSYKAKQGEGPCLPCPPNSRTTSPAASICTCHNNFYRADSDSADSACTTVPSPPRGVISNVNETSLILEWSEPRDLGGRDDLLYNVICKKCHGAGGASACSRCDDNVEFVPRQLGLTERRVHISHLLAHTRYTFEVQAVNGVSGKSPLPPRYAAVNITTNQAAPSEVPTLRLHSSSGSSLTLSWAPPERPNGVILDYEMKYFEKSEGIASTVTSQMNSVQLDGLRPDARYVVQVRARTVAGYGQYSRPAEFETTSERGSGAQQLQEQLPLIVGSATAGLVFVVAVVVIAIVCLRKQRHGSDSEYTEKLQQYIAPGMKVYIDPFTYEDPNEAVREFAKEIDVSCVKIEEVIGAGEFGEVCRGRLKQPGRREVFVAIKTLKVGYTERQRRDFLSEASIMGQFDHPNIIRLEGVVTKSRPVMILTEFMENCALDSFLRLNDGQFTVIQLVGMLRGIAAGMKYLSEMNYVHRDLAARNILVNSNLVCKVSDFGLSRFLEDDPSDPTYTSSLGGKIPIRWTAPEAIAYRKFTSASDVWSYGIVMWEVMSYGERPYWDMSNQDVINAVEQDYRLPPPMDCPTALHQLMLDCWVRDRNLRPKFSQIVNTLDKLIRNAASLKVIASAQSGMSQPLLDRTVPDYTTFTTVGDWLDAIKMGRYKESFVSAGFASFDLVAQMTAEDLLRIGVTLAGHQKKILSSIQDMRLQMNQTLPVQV

SMILES | read-out | technique | tested at | remaining binding
N[C@H]1CCN(c2nccc(-c3cnn4ncccc34)n2)C1 | binding |  | 1 µM | 97%
O=C(O)c1cc(-c2ccc(C3CCNCC3)cc2)c2ccc(-c3ccc(C(F)(F)F)cc3)cc2c1 | cell-free assay | competition with immobilised ligand | 1 µM | 100%
O=C(c1ccc(Nc2ncc(Cl)c(-c3ccc(Cl)s3)n2)cc1)N1CCC(N2CCCC2)CC1 | binding | competition with immobilised ligand | 1 µM | 88%
COc1ccc2c(c1)O[C@H](c1ccc(OC)c(OC)c1)C[C@@H]2NC(=O)C1(c2ccc3c(c2)OC(F)(F)O3)CC1 | cell-free assay | competition with immobilised ligand | 1 µM | 91%
Nc1ncc2c(n1)-c1c([nH]c3ccc(C#CC4CC4)cc13)CCCC2 | binding | competition with immobilised ligand | 1 µM | 100%
CN(C)c1nccc(-c2cnc3ncccn23)n1 | binding |  | 1 µM | 91%
C[C@@H](c1ccc(-n2cnc3c(N)ncnc32)cc1)N1CCc2nn(C)c(Cc3ccccc3)c2C1=O | binding | competition with immobilised ligand | 0.1 µM | 90%
C[C@@H](c1cccc(C#N)c1)n1cc(Cl)cc(C(N)=O)c1=N | cell-free assay | competition with immobilised ligand | 1 µM | 85%
O=C(c1ccc(Nc2nccc(-c3cc4ccccc4s3)n2)cc1)N1CCC(N2CCCC2)CC1 | binding | competition with immobilised ligand | 1 µM | 100%
Cc1cnn2ncc(-c3ccnc(N(C)C)n3)c2c1 | binding |  | 1 µM | 100%
O=S(=O)(NC1CCC(c2cc(F)ccc2F)(S(=O)(=O)c2ccc(Cl)cc2)CC1)C(F)(F)F (centres unmarked) | cell-free assay | competition with immobilised ligand | 1 µM | 100%
CNC(=O)[C@@H]1CC[C@@H](n2c(-c3ccc4cnccc4c3)nc3ccc(C(=O)NCc4cccc(C(N)=O)c4)cc32)C1 | binding | competition with immobilised ligand | 1 µM | 100%
CC1CCCN1c1nccc(-c2cnn3ncccc23)n1 (centres unmarked) | binding |  | 1 µM | 89%
Cc1cc(-n2nc(Cc3cc(F)cc(C(F)(F)F)c3)nc2C)ccc1C(N)=O | cell-free assay | competition with immobilised ligand | 1 µM | 100%
COc1cnc(Nc2cccc(S(N)(=O)=O)c2)nc1N1CCN(c2ccccc2)C(=O)C1 | binding | competition with immobilised ligand | 1 µM | 100%
CN(C)c1ncc(F)c(-c2cnn3ncccc23)n1 | binding |  | 1 µM | 76%
O=C1NC(c2ccccn2)Sc2ccccc21 (centres unmarked) | cell-free assay | competition with immobilised ligand | 1 µM | 80%
C[C@@H]1CCN(c2nccc(-c3cnn4ncccc34)n2)C1 | binding |  | 1 µM | 100%
O=C(NCCCN1CCOCC1)c1ccc(Nc2nccc(-c3cc4ccccc4s3)n2)cc1 | binding | competition with immobilised ligand | 1 µM | 93%
O=C(Nc1c[nH]nc1C(=O)NC1CCNCC1)c1cc(F)cc(F)c1 | binding | competition with immobilised ligand | 1 µM | 100%
